Experimental data published in ChEMBL document CHEMBL3407388, “Synthesis, anticancer activity and molecular docking studies on a series of heterocyclic trans-cyanocombretastatin analogues as antitubulin agents” (2015).

Columns and labels:
T47D = assay: Cytotoxicity against human T47D cells assessed as growth inhibition after 48 hrs by SRB assay; type: functional
CCRF-CEM = assay: Cytotoxicity against human CCRF-CEM cells assessed as growth inhibition after 48 hrs by SRB assay; type: functional
How it was run: (§1)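 NCI 60-cell panel; compounds passing a single-dose screen (10−5 M, 48 h) were tested at five 10-fold dilutions (10−4 to 10−8 M) with 48 h drug exposure. GI50 is the molar concentration giving 50% reduction in net cell growth relative to cell numbers on day 0.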

SK-MEL-28 = assay: Cytotoxicity against human SK-MEL-28 cells assessed as growth inhibition after 48 hrs by SRB assay; type: functional; conditions: SK-MEL-28, 48 h; how it was run: as §1
HOP-62 = assay: Cytotoxicity against human HOP62 cells assessed as growth inhibition after 48 hrs by SRB assay; type: functional; conditions: HOP-62, 48 h; how it was run: as §1
SK-MEL-2 = assay: Cytotoxicity against human SK-MEL-2 cells assessed as growth inhibition after 48 hrs by SRB assay; type: functional; conditions: SK-MEL-2, 48 h; how it was run: as §1
HOP-92 = assay: Cytotoxicity against human HOP92 cells assessed as growth inhibition after 48 hrs by SRB assay; type: functional; conditions: HOP-92, 48 h; how it was run: as §1
ACHN = assay: Cytotoxicity against human ACHN cells assessed as growth inhibition after 48 hrs by SRB assay; type: functional; how it was run: as §1
[1] = Cytotoxicity against human EKVX cells assessed as growth inhibition after 48 hrs by SRB assay; type: functional; how it was run: as §1
SR = assay: Cytotoxicity against human SR cells assessed as growth inhibition after 48 hrs by SRB assay; type: functional
NCI-H522 = assay: Cytotoxicity against human NCI-H522 cells assessed as growth inhibition after 48 hrs by SRB assay; type: functional; conditions: NCI-H522, 48 h; how it was run: as §1
[2] = Cytotoxicity against human OVCAR3 cells assessed as growth inhibition after 48 hrs by SRB assay; type: functional; conditions: OVCAR-3, 48 h; how it was run: as §1
SNB-75 = assay: Cytotoxicity against human SNB75 cells assessed as growth inhibition after 48 hrs by SRB assay; type: functional; conditions: SNB-75, 48 h
NCI-H322M = assay: Cytotoxicity against human NCI-H322M cells assessed as growth inhibition after 48 hrs by SRB assay; type: functional; how it was run: as §1
A549 = assay: Cytotoxicity against human A549 cells assessed as growth inhibition after 48 hrs by SRB assay; type: functional; conditions: A549, 48 h; how it was run: as §1
Malme-3M = assay: Cytotoxicity against human MALME-3M cells assessed as growth inhibition after 48 hrs by SRB assay; type: functional; how it was run: as §1
[3] = Cytotoxicity against human UACC257 cells assessed as growth inhibition after 48 hrs by SRB assay; type: functional; conditions: UACC-257, 48 h
MV4-11 = assay: Anti-leukemic activity against human MV4-11 cells assessed as cell dead after 24 to 48 hrs by annexin V-FITC/7-AAD staining-based flow cytometric analysis; type: functional; conditions: read-out: LD50 (the source's name)
How it was run: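 MV4-11 cells grown in IMDM with 10% FBS, penicillin and streptomycin, seeded at 5 × 10^5/ml and treated. At 24 and 48 h they were stained with annexin V-FITC plus 1 μg/ml 7-AAD. Percent dead cells (annexin V+) was read by flow cytometry and expressed relative to the DMSO vehicle control.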

MDA-MB-468 = assay: Cytotoxicity against human MDA-MB-468 cells assessed as growth inhibition after 48 hrs by SRB assay; type: functional; conditions: MDA-MB-468, 48 h; how it was run: as §1
Tubulin (Homo sapiens) = Tubulin (Homo sapiens) (UniProt P68371+Q9H4B7+P0DPH7+P68366+Q13509+Q71U36+P04350+Q3ZCM7+P07437+P68363+Q9BQE3+Q6PEY2+Q13885+Q9BVA1+Q9BUF5); assay: Inhibition of tubulin polymerization in human MV4-11 cells at 50 nM after 2 hrs by immunoblot analysis relative to control; type: cell-based
How it was run: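 MV4-11 AML cells were exposed for 2 h to 25, 50 or 100 nM compound. Free tubulin (supernatant) and polymerized tubulin (pellet) were separated and detected by anti-tubulin immunoblot.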

Compound	GI50 (T47D) [µM]	GI50 (CCRF-CEM) [µM]	GI50 (SK-MEL-28) [µM]	GI50 (HOP-62) [µM]	GI50 (SK-MEL-2) [µM]	GI50 (HOP-92) [µM]	GI50 (ACHN) [µM]	GI50 [1] [µM]	GI50 (SR) [µM]	GI50 (NCI-H522) [µM]	GI50 [2] [µM]	GI50 (SNB-75) [µM]	GI50 (NCI-H322M) [µM]	GI50 (A549) [µM]	GI50 (Malme-3M) [µM]	GI50 [3] [µM]	CC50 (MV4-11) [µM]	GI50 (MDA-MB-468) [µM]	inhibition (Tubulin (Homo sapiens)) [%]
COc1ccc(/C(C#N)=C/c2c[nH]c3ccccc23)cc1OC	6.83	2.74	6.25	8.69	4.7	5.26	23.7	18.5	1.45	3.05	5.68	6.04	24.3	5.16	9.91	11.9	> 20		
COc1cc(OC)cc(/C(C#N)=C/c2c[nH]c3ccccc23)c1		0.042	0.081	0.273	0.051	0.068		0.478	0.033	0.027	0.031	0.034		0.061			0.375	0.051	
COc1cc(/C(C#N)=C/c2cc3ccccc3[nH]2)cc(OC)c1OC	2.5	0.017		< 0.01	< 0.01	< 0.01	< 0.01	1.16	< 0.01	< 0.01	< 0.01	< 0.01		< 0.01	8.28	1.06	0.044	0.022	> 50
COc1ccc(/C(C#N)=C/c2cc3ccccc3[nH]2)cc1OC	0.573	0.062	1.94		0.312	0.058	0.082	0.307	0.042	0.049	0.034	0.036	0.735	0.114		27		0.35	
COc1cc(/C(C#N)=C/c2nc3ccccc3s2)cc(OC)c1OC		0.055	1.81	1.93	0.287		0.089		0.107	0.022	0.031	0.145	2.29	0.379	0.515	> 100	0.233	0.084	
COc1cc(/C(C#N)=C/c2c[nH]c3ccccc23)cc(OC)c1OC	0.058	0.058	0.09	0.082		1.01	1.76	0.596	0.022	0.037	0.033	0.042		0.078	12.5	11.3	0.565	0.041	
COc1cc(/C(C#N)=C/c2cc3ccccc3o2)cc(OC)c1OC	4.34	0.024	< 0.01	< 0.01	< 0.01	< 0.01	0.217	0.059	< 0.01	< 0.01	< 0.01	< 0.01	< 0.01	< 0.01	59.9	63.2	0.047	0.022	> 50
COc1cc(/C(C#N)=C/c2cc3ccccc3n2Cc2ccc(C#N)cc2)cc(OC)c1OC	95.2	0.136	0.161	0.092	0.528	0.077	0.079			0.033	0.042	0.039	0.465	0.076		0.062	0.369	0.041	
COc1cc(/C(C#N)=C/c2coc3ccccc23)cc(OC)c1OC	0.811	1.41	1.61	6.98	0.304	3.02	1.94		0.681	0.261	0.277	0.769	19.1	0.665	0.868		4.53	0.237	
COc1cc(OC)cc(/C(C#N)=C/c2nc3ccccc3s2)c1	1.18		1.98	3.35	0.958	0.534	0.518		0.402		0.285	2.13	> 10		0.699		4.34	2.04	
COc1ccc2[nH]cc(/C=C(\C#N)c3cc(OC)c(OC)c(OC)c3)c2c1	0.065	0.064	0.092	0.133		0.083	1.66	0.485	0.027	0.086	0.034	0.043	0.044	0.086	5.85	10.7	0.467	0.035	
COc1ccc(/C(C#N)=C/c2cc3ccccc3o2)cc1OC	0.996	0.777	3.51	2.29	0.487	1.13	12.4		0.47	0.438	0.279	1.78	6.18	0.52	0.629	18	> 20	0.421	
